Activity calls are given as the source filed them. The rule behind the calls is not given here. Some results are limits rather than exact numbers.

The target of test [1] is T1, D(1A) dopamine receptor (Homo sapiens, UniProt P21728). The test is described as follows: Displacement of [3H]SCH23390 from human dopamine D1 receptor expressed in CHO cells by scintillation counting. In kind it is cell-based. On the technique in general: Loss of bound radioactivity is the signal in a displacement assay; it reports binding, not function.
T1 sequence (P21728 whole entry): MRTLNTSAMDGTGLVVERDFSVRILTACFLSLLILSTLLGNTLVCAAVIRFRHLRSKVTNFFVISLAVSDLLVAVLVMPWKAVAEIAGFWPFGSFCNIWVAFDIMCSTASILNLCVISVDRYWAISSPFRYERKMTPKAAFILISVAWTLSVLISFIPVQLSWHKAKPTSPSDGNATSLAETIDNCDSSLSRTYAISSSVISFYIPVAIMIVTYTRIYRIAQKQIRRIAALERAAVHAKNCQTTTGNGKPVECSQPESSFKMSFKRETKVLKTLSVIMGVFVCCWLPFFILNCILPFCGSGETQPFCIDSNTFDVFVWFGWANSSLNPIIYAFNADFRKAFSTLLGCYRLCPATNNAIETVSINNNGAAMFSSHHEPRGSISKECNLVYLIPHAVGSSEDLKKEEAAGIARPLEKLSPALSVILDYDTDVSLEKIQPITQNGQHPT
Test [2] concerns the target T2, D(2) dopamine receptor (Homo sapiens, UniProt P14416). The test is described as follows: Displacement of [3H]spiperone from human dopamine D2L receptor expressed in CHO cells by scintillation counting. In kind it is cell-based.
For test [3], the target named is D(3) dopamine receptor (Homo sapiens, UniProt P35462). In words: Displacement of [3H]spiperone from human dopamine D3 receptor expressed in CHO cells by scintillation counting. In kind it is cell-based.
Sequence of D(3) dopamine receptor (Homo sapiens, UniProt P35462) (P35462 whole entry): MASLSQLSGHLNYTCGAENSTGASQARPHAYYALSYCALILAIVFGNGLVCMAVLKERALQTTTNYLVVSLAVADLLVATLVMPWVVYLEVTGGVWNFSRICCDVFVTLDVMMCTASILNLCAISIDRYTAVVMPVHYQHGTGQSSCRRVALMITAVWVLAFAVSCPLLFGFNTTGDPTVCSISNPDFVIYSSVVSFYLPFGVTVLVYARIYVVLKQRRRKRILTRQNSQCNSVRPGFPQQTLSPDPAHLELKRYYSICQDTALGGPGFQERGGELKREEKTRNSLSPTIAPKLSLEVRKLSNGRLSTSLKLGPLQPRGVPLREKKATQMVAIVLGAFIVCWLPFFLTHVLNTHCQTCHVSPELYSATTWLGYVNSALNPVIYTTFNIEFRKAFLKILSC
Test [4] concerns the target T3, D(4) dopamine receptor (Homo sapiens, UniProt P21917).
T3 sequence (P21917 whole entry): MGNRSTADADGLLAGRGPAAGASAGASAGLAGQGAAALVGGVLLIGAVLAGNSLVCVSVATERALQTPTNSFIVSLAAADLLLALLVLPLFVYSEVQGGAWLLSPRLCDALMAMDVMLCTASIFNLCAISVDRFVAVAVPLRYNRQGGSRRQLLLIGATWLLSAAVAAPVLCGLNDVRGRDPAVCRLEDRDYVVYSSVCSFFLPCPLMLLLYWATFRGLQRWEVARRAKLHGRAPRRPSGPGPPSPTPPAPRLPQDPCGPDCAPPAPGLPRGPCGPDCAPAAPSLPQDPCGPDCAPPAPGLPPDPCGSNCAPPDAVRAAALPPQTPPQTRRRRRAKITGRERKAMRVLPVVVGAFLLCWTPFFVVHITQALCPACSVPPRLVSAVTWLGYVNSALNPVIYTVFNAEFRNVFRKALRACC
The test is described as follows: Displacement of [3H]spiperone from human dopamine D4 receptor expressed in CHO cells by scintillation counting. In kind it is cell-based.

Test [5] addresses D(1B) dopamine receptor (Homo sapiens, UniProt P21918). In words: Displacement of [3H]SCH23390 from human dopamine D5 receptor expressed in CHO cells by scintillation counting. Format: cell-based.
For test [6], the target named is T1, D(1A) dopamine receptor. In words: Antagonist activity at human dopamine D1 receptor expressed in HEK293 cells assessed as SKF-38393-induced intracellular calcium by fluorescence microplate reader. Format: functional, cell-based. The method in brief:
(§1)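 They were then injected with standard agonist at 1 µM final: SKF 38393 for D1, quinpirole for D2L. Fluorescence was read at ex 485/em 520 nm for 30 s. Peak signal was fitted with a sigmoidal curve. At least two experiments, 4 or 6 replicates each.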

Test [7] addresses T2, D(2) dopamine receptor. In words: Antagonist activity at human dopamine D2L receptor expressed in HEK293 cells assessed as quinpirole-induced intracellular calcium by fluorescence microplate reader. In kind it is functional, cell-based. The method, boiled down:
as §1
In general terms: Calcium flux is commonly read through the fluorescence of an indicator in the cells.

The target in test [8] is T1, D(1A) dopamine receptor. The test is described as follows: Agonist activity at human dopamine D1 receptor expressed in HEK293 cells assessed as intracellular calcium by fluorescence microplate reader. Format: functional, cell-based. The method in brief:
(§2)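 Human receptor in HEK293 cells, loaded 45 min at 37 °C with Oregon Green 488 BAPTA-1/AM plus Pluronic F-127 in Krebs-HEPES buffer (pH 7.4). Cells were suspended, plated and held 30 min at 37 °C, 5% CO2. Test compound was injected at rising concentrations. Fluorescence was read at ex 485/em 520 nm for 30 s. Maximum intensity was fitted with a sigmoidal curve. At least two experiments, 4 or 6 replicates each.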

Test [9] concerns the target T2, D(2) dopamine receptor. In words: Agonist activity at human dopamine D2L receptor expressed in HEK293 cells assessed as intracellular calcium by fluorescence microplate reader. In kind it is functional, cell-based. The method, boiled down: as §2
For test [10], the target named is D(3) dopamine receptor (Rattus norvegicus, UniProt P19020). The test is described as follows: Displacement of [3H]spiperone from rat dopamine D3 receptor expressed in CHO cells by scintillation counting. Format: cell-based.
Sequence of D(3) dopamine receptor (Rattus norvegicus, UniProt P19020) (P19020 whole entry): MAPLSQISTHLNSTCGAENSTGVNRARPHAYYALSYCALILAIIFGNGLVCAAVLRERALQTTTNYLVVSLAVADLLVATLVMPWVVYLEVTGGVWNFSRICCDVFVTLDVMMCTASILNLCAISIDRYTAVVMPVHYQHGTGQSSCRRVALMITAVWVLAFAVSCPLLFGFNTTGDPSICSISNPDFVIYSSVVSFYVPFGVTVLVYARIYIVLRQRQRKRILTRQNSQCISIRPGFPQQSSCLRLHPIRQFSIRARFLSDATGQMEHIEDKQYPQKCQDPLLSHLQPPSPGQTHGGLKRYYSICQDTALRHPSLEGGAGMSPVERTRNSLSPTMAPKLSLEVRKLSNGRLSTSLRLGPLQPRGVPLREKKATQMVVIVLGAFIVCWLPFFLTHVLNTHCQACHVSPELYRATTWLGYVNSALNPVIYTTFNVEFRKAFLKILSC

Sequence of D(1B) dopamine receptor (P21918 whole entry): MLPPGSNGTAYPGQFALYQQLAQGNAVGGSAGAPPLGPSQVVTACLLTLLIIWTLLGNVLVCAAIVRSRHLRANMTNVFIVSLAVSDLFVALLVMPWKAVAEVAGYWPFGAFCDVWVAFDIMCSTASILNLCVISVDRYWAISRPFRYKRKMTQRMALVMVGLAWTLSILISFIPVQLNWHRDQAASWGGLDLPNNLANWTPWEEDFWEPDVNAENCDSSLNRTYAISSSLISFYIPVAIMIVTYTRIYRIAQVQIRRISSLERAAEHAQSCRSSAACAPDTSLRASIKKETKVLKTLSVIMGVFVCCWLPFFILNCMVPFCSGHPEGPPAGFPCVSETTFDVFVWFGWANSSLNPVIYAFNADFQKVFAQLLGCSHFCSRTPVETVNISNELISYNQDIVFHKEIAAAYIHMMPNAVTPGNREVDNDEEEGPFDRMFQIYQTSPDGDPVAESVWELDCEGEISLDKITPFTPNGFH
T2 sequence (P14416 whole entry): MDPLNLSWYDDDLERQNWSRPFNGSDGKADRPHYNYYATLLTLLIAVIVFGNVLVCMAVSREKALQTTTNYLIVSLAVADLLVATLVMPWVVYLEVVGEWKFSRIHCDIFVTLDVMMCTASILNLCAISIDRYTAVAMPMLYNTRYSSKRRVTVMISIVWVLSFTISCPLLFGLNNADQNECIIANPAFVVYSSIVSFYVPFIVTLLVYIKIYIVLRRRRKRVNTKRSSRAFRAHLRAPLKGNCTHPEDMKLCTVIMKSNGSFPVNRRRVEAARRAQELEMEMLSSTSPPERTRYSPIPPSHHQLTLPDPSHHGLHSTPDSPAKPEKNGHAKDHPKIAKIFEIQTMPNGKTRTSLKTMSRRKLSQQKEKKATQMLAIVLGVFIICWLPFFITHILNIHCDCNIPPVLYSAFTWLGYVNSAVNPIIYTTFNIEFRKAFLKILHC

Consider `Oc1ccc2c(c1)CCN1CCc3ccccc3C21` (stereo unspecified), for which the Ki in test [1], in test [2], in test [3], in test [4] and in test [5] was greater than 10 µM throughout. For the same molecule, the outcome in test [6] and in test [7] was Active. Further, the outcome in test [8] and in [9] was inactive.
`Cc1ccccc1CC1c2ccc(O)cc2CCN1C` (stereo unspecified): the Ki (usually a measure of affinity in units of concentration, obtained from inhibition or displacement) stood at 3.02 µM in test [1] and 2.72 µM in test [2]. Moreover, the outcome in test [6] and in test [7] was Active. Also, the result in [8] and in test [9] was inactive.
As for `Oc1cc2c(cc1O)[C@H]1c3ccccc3CN[C@@H]1CC2`, the outcome in [6] and in test [7] was Active. The outcome in [8] and in test [9] was inactive.
Turning to `CN1CCc2ccccc2Cc2ccc(O)cc2CC1`, the outcome in test [6] and in test [7] was Active. Also, the result in test [8] and in test [9] was inactive.
Turning to `COc1ccc2c(c1)CCN1CCc3ccccc3C21` (stereo unspecified), affinity in test [1] was put at a Ki of 2.12 µM. Moreover, the result in [6] and in [7] was Active. Moreover, the outcome in [8] and in [9] was inactive.
Turning to `COc1ccc2c(c1)CCN1Cc3ccccc3CC21` (stereo unspecified), the Ki in [1] turned out to be 0.183 µM; in test [2], 0.32 µM; in test [3] it was 0.251 µM; in test [4], 2.56 µM; in test [5] it was 0.185 µM. In addition, the outcome in test [6] and in [7] was Active. For the same molecule, the result in test [8] and in test [9] was inactive.
Regarding `COc1ccc2c(c1)CCCN1Cc3ccccc3C21` (stereo unspecified), the outcome in test [6] was Active. The result in test [8] was inactive.
On to `Oc1ccc2c(c1)CCN1Cc3ccccc3CC21` (stereo unspecified), for which the Ki in [1] amounted to 0.136 µM; in [2] it was 0.486 µM; in [3], 0.306 µM; in test [4] it was 5.09 µM; in test [5], 0.0411 µM. Also, the outcome in test [6] and in [7] was Active. The outcome in [8] and in test [9] was inactive.
`COc1ccc2c(c1)CCN(C)Cc1ccccc1CC2`: the Ki in [1] is 1.73 µM; in test [2], greater than 10 µM; in test [3], greater than 10 µM; in [4] it was greater than 10 µM; in test [5], 1.51 µM. Besides, the outcome in test [6] and in test [7] was Active. Also, the result in test [8] and in test [9] was inactive.
Regarding `CN1CCc2cc(O)ccc2CCc2ccccc2C1`, the result in test [6] and in [7] was Active. For the same molecule, the outcome in test [8] and in [9] was inactive.
In the case of `COc1ccc2c(c1)CCN(C)C2Cc1ccccc1C` (stereo unspecified), the inhibition constant Ki was 2.35 µM in [1]; 7.37 µM in [2]; greater than 10 µM in test [3]; 6.64 µM in test [4]; greater than 10 µM in test [5]. Further, the outcome in test [6] and in test [7] was Active. Further, the result in test [8] and in [9] was inactive.
Turning to `COc1ccc2c(c1)CCCN(C)Cc1ccccc1C2`, the inhibition constant (Ki) in test [1] is 1.26 µM; in [2], greater than 10 µM; in test [3], greater than 10 µM; in test [4], greater than 10 µM; in [5], greater than 10 µM. For the same molecule, the result in test [6] and in test [7] was Active. The result in test [8] and in test [9] was inactive.
For the molecule `COc1cc2c(cc1O)[C@@H]1Cc3ccc(O)c(OC)c3CN1CC2` [STEPHOLIDINE], the Ki was 0.0059 µM in test [1]; 0.974 µM in test [2]; 3.75 µM in [4]; 0.0044 µM in test [5]; 0.03 µM in test [10]. The outcome in [6] and in [7] was Active. The outcome in test [8] and in test [9] was inactive.
In test [4], `COc1ccc2c(c1)CCN(C)CCc1ccccc1C2` had an inhibition constant (Ki) of 0.0434 µM. Moreover, the result in test [6] and in [7] was Active. The result in test [8] and in test [9] was inactive.
For `CN1CCCc2cc(O)ccc2Cc2ccccc2C1`, the Ki in test [1] turned out to be 2.07 µM; in [5], 1.81 µM. Further, in test [6], the result was Active. Besides, the outcome in [8] was inactive.
For the molecule `CCc1cc(OC)ccc1C1Cc2ccccc2CN1C` (stereo unspecified), the inhibition constant (Ki) in [1], in test [2], in [3], in test [4] and in test [5] was greater than 10 µM throughout. Besides, the result in test [6] and in test [7] was Active. Besides, the result in test [8] and in test [9] was inactive.

For the origin of these results see ChEMBL document CHEMBL1152600, “Dibenzazecine scaffold rebuilding--is the flexibility always essential for high dopamine receptor affinities?” (Bioorg Med Chem, 2009).
